Assay outcomes (PubChem BioAssay)
A selection: hits, their analogues and other compounds. The true share with any hit is near 1.3%.
RAD52 anneal inh: RAD52 DNA annealing inhibitors, primary screen, biochemical, FRET, single point, set 2; DNA repair protein RAD52 homolog (Homo sapiens), P43351; recombinant RAD52 DNA annealing, FRET fluorescence; inhibition, % at 18.7 µM; 360,000 tested, 0.46% active; AID 651710, 2012;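 active means every replicate showing at least 50% inhibition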
PAX8 reporter: inhibitors of PAX8-driven TPO luciferase reporter, primary screen, RMG-I cells, single concentration; SteadyGlo, 24 h; inhibition, % at 12.6 µM; 360,000 tested, 1.2% active; AID 652154, 2013;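 active means mean replicate inhibition at least 60% with every replicate also reaching 60%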;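 further: luciferase light reporting Pax8 driven TPO promoter activity; plate controls were median of neutral control wells for no effect and mitoxantrone controls for full effect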
FN deposition inh: inhibitors of fibronectin matrix deposition, primary screen, AH1F cells, Alexa488-fibronectin fluorescence, plate reader; AH1F fibroblasts, overnight; inhibition, % at 12.6 µM; 350,000 tested, 0.086% active;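 active means mean inhibition across replicates of 30% or more, regardless of how many single replicates reach that level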;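 further: positive control wells lacked labelled fibronectin entirely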
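Material: AH1F fibroblasts assembling fluorescent fibronectin matrix; amount: 10000 AH1F cells/well; medium: DMEM, 2% serum; reagent: Alexa488-fibronectin, 24 nM final in well; dosing: single compound dose, delivered by pin transfer; incubation: 1 h adhesion, overnight exposure; detection: fluorescence after three HBSS washes, excitation 485 nm, emission 525 nm; measure: fibronectin deposition inhibition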
RAD54 inh: inhibitors of human RAD54 branch migration, primary screen, biochemical, fluorescence, single point. DNA repair and recombination protein RAD54-like (Homo sapiens), Q92698. RAD54 Holliday junction branch migration, FAM/BHQ fluorescence. inhibition, % at 10.4 µM. 360,000 tested, 0.14% active. AID 602329, 2012;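 active means mean normalized replicate activity at least 40 and at least half of replicates scoring 40 or more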;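 further: 0% = median of neutral control wells and 100% = median of positive control wells; inhibitors cause a drop in the FAM fluorescence signal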
Target sequence (Q92698 whole entry, looked up): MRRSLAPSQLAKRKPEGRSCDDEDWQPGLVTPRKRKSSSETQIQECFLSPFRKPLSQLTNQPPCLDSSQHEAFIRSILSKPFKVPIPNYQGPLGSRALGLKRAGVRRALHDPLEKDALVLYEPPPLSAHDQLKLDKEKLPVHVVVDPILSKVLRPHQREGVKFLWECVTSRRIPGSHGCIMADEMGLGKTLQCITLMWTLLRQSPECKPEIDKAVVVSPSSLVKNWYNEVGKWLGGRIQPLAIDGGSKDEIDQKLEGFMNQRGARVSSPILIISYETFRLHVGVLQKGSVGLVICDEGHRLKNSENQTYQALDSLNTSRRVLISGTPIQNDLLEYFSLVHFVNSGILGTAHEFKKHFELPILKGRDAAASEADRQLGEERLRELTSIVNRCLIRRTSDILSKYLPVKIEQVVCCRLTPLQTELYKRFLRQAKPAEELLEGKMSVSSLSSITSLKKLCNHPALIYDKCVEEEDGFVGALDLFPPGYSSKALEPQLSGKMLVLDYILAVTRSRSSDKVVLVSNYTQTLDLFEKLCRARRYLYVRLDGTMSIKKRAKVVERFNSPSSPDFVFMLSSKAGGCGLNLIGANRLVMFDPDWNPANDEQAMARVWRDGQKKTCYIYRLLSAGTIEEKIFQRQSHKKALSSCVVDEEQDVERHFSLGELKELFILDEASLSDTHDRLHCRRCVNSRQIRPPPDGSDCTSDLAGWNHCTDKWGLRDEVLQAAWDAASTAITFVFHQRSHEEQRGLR
* hit, by the source's call; · = not tested or not shown.

SMILES	RAD52 anneal inh	PAX8 reporter	FN deposition inh	RAD54 inh
O=S(=O)(NCC1CCCO1)c1cnc(Cl)c(Br)c1 (centres undefined)	-6	110*	5	-3
CC(=O)c1c(C)[nH]c(C(=O)C(C)Sc2nnc(NC3CC3)s2)c1C (centres undefined)	-15	3	·	-3
CC(C)NC(=O)Nc1ccc2c(c1)C(=O)N([C@H](C)CO)C[C@@H](C)[C@H](CN(C)C(=O)Nc1ccc(C(F)(F)F)cc1)OCCCC[C@@H](C)O2	-12	68*	·	10
O=C(CN1C2CCCC1CC(NC(=O)c1ccco1)C2)Nc1ccccc1C(F)(F)F (centres undefined)	·	22	-9	-9
O=C(COc1ccc2ccc(=O)oc2c1)Nc1ccc(CCO)cc1	-16	6	-1	0
O=C(NCc1ccc2c(c1)OCO2)c1nc(S(=O)(=O)Cc2ccccc2F)ncc1Cl	-27	36	33*	-3
C[C@@H]1CN([C@@H](C)CO)C(=O)c2cc(NC(=O)Nc3ccc(C(F)(F)F)cc3)ccc2O[C@@H](C)CCCCO[C@H]1CN(C)C	·	11	·	·
O=C1CN(S(=O)(=O)Cc2ccccc2)C[C@@H]2[C@@H](c3ccc(C#CCC4CCCC4)cc3)[C@@H](CO)N12	-6	99*	·	·
O=[N+]([O-])c1ccc(S(=O)Cc2ccccc2)c([N+](=O)[O-])c1 (centres undefined)	-5	121*	37*	·
Cc1cc(C)c2nc3sc(C(=O)N4CCOCC4)c(N)c3cc2c1	-9	69*	-29	-6
Cc1ccc(S(=O)(=O)N2C[C@@H](O)COC[C@@H]3O[C@@H](CC(=O)NCc4ccc(Cl)c(Cl)c4)CC[C@H]32)cc1	-38	34	-5	-2
C[C@H]1CN([C@@H](C)CO)C(=O)Cc2cc(NC(=O)Nc3ccc(C(F)(F)F)cc3)ccc2O[C@H]1CN(C)C(=O)NC1CCCCC1	-13	78*	·	-6
CC(C)C(=O)N1CCCC1(C)C(=O)Nc1ccc(-n2cncn2)cc1 (centres undefined)	-3	21	0	-2
Nc1cc(=O)[nH]c(SCC(=O)Nc2cccc([N+](=O)[O-])c2)n1	-5	1	-2	6
C[C@H]1CN([C@@H](C)CO)C(=O)c2cc(Br)cnc2O[C@@H]1CN(C)C(=O)Nc1ccc(C(F)(F)F)cc1	-13	-14	12	-2
c1ccc(-c2nnc(-c3ccccn3)nc2NC2CCCCC2)cc1	-16	69*	5	2
COC(=O)c1[nH]c2c(c1C)C(=O)CC(c1cccc(OC)c1)C2 (centres undefined)	-8	82*	-26	-6
COc1cc(/C=C/C(=O)OCc2csc(CC(=O)Nc3ccc(C)cc3)n2)ccc1OCC#N	-16	-13	-8	9
O=C(NCCC1CCCCN1S(=O)(=O)c1ccc(F)cc1)C(=O)NCc1ccncc1 (centres undefined)	-10	69*	-6	7
CCN1CCN(CCNC(=O)c2ccc(/C=C3\Sc4ccccc4N(Cc4ccccc4F)C3=O)cc2)CC1	85*	0	8	·
CCN1CCC[C@H]1CNC(=O)c1c(OC)ccc(Br)c1OC	2	-5	14	-7
COc1ccc(NC(=O)N(C)C[C@H]2Oc3cc(C#CCC(C)C)ccc3S(=O)(=O)N([C@H](C)CO)C[C@H]2C)cc1	20	72*	·	4
CCCCCC(O)CCCC(=O)O (centres undefined)	-5	-11	2	3
O=C(c1ccc2c(c1)OCO2)N1CC(=O)N2[C@H](CO)[C@H](c3ccc(C#Cc4ccccc4)cc3)[C@@H]2C1	-1	·	·	·
CCOc1ccc(NC(=O)CN(C)C(=O)c2cn(-c3ccccc3)nc2-c2cccs2)cc1OCC	-7	19	0	9
O=C(Cc1ccc(F)cc1)OCC(=O)N1CCN(S(=O)(=O)c2ccc(Cl)cc2)CC1	-8	101*	-1	13
